Measured values: ChEMBL document CHEMBL4651341, “The discovery of a novel series of compounds with single-dose efficacy against juvenile and adult Schistosoma species” (PLoS Negl Trop Dis, 2021)

test system: Schistosoma mansoni; experiment: Concentration required to kill 50% of 21 day old worms 5 days after drug treatment.; type: functional, organism-based; conditions: Puerto Rican, 120 h
In short: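 Juvenile S. mansoni (Puerto Rican strain) were perfused from CD1 mice 3 weeks post-infection and washed. They were cultured 6–8 per well in 200 µL DMEM with 2 mM glutamine, penicillin/streptomycin and 10% FCS at 37 °C, 5% CO2. Viability of individual worms was scored on day 5 after dosing (120 h).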

**Q.** How did the EC50 turn out when `CC(C)Oc1cccc(-c2cn3c(-c4cccc(CO)c4)cnc3cn2)c1` was run?
**A.** Its EC50 is > 25 µM.

**Q.** How did the EC50 turn out when `Cn1cc(-c2cn3c(-c4ccc(O)cc4)cnc3cn2)cn1` was run?
**A.** The EC50 was > 25 µM.

**Q.** With `COc1ccc(-c2cnc3cnc(-c4cccc(F)c4)cn23)cc1` as the compound, how does the EC50 read?
**A.** Its EC50 is > 25 µM.

**Q.** With `COc1ccc(-c2cnc3cnc(-c4ccc(OC)nc4)cn23)cc1` as the compound, how does the EC50 read?
**A.** Its EC50 is > 25 µM.

**Q.** Which EC50 does the source give for `CC(C)Oc1cccc(-c2cn3c(-c4ccc(F)cc4)cnc3cn2)c1` here?
**A.** The EC50 was > 25 µM.

**Q.** Which EC50 does the source give for `CC(=O)Nc1cccc(-c2cn3c(-c4ccc(O)cc4)cnc3cn2)c1` here?
**A.** The EC50 was > 25 µM.

**Q.** With `Cn1ccc(-c2cn3c(-c4ccc(O)cc4)cnc3cn2)n1` as the compound, how does the EC50 read?
**A.** The EC50 was > 25 µM.

**Q.** For `COc1cc(-c2cnc3cnc(-c4cccc(OC(C)C)c4)cn23)ccn1`, which EC50 is on record?
**A.** Its EC50 is > 25 µM.

**Q.** With `CS(=O)(=O)Nc1cccc(-c2cn3c(-c4ccc(O)cc4)cnc3cn2)c1` as the compound, how does the EC50 read?
**A.** The EC50 was > 25 µM.

**Q.** Which EC50 does the source give for `CC(C)Oc1cccc(-c2cn3c(-c4ccc5cn[nH]c5c4)cnc3cn2)c1` here?
**A.** Its EC50 is > 25 µM.

**Q.** How did the EC50 turn out when `COc1ccc(-c2cnc3cnc(-c4ccc5c(c4)OCCO5)cn23)cc1` was run?
**A.** The EC50 was > 25 µM.

**Q.** For `Cn1cncc1-c1cn2c(-c3ccc(O)cc3)cnc2cn1`, which EC50 is on record?
**A.** Its EC50 is > 25 µM.

**Q.** For `COc1ccc(-c2cnc3cnc(-c4cccc(OC(C)C)c4)cn23)cn1`, which EC50 is on record?
**A.** Its EC50 is 24.2 µM.

**Q.** `Cn1cccc(-c2cn3c(-c4ccc(O)cc4)cnc3cn2)c1=O` was tested. Which EC50 did it give?
**A.** The EC50 was > 25 µM.

**Q.** How did the EC50 turn out when `COc1cccc(-c2cnc3cnc(-c4cccc(OC(C)C)c4)cn23)c1` was run?
**A.** The EC50 was 24.8 µM.

**Q.** For `CCOc1cccc(-c2cn3c(-c4ccc(O)cc4)cnc3cn2)c1F`, which EC50 is on record?
**A.** The EC50 was 15.6 µM.

**Q.** Which EC50 does the source give for `CC(C)Oc1cccc(-c2cn3c(-c4ccnn4C)cnc3cn2)c1` here?
**A.** The EC50 was > 25 µM.

**Q.** For `Cn1ncc2cc(-c3cn4c(-c5ccc(O)cc5)cnc4cn3)ccc21`, which EC50 is on record?
**A.** The EC50 was 21.4 µM.

**Q.** For `COc1cccc(-c2cn3c(-c4ccc(O)cc4)cnc3cn2)n1`, which EC50 is on record?
**A.** Its EC50 is > 25 µM.

**Q.** With `Cn1cc(-c2cn3c(-c4ccc(O)cc4)cnc3cn2)ccc1=O` as the compound, how does the EC50 read?
**A.** The EC50 was > 25 µM.

**Q.** How did the EC50 turn out when `CC(C)Cn1cc(-c2cn3c(-c4ccc(O)cc4)cnc3cn2)cn1` was run?
**A.** The EC50 was > 25 µM.

**Q.** With `CC(=O)c1ccc(F)c(-c2cn3c(-c4ccc(O)cc4)cnc3cn2)c1` as the compound, how does the EC50 read?
**A.** Its EC50 is > 25 µM.

**Q.** With `CN(C)C(=O)c1ccc(-c2cn3c(-c4ccc(O)cc4)cnc3cn2)cc1` as the compound, how does the EC50 read?
**A.** The EC50 was > 25 µM.

**Q.** Which EC50 does the source give for `CC(=O)c1cccc(-c2cn3c(-c4ccc(O)cc4)cnc3cn2)c1` here?
**A.** Its EC50 is > 25 µM.

**Q.** With `CC(C)Oc1cccc(-c2cn3c(-c4cccc(C#N)c4)cnc3cn2)c1` as the compound, how does the EC50 read?
**A.** Its EC50 is > 25 µM.

**Q.** For `COc1ncc(-c2cnc3cnc(-c4cccc(OC(C)C)c4)cn23)cn1`, which EC50 is on record?
**A.** Its EC50 is > 25 µM.

**Q.** Which EC50 does the source give for `COc1ccc(C(C)C)cc1-c1cn2c(-c3ccc(O)cc3)cnc2cn1` here?
**A.** Its EC50 is 6.06 µM.

**Q.** Which EC50 does the source give for `CC(=O)c1cccc(-c2cn3c(-c4ccc(O)cc4)cnc3cn2)c1F` here?
**A.** Its EC50 is > 25 µM.

**Q.** How did the EC50 turn out when `COc1cc(-c2cn3c(-c4ccc(O)cc4)cnc3cn2)ccn1` was run?
**A.** Its EC50 is > 25 µM.

**Q.** How did the EC50 turn out when `COc1cccc(-c2cn3c(-c4ccc(OC)c(F)c4)cnc3cn2)c1` was run?
**A.** The EC50 was 24.2 µM.

**Q.** `CC(C)Oc1cccc(-c2cn3c(-c4ccc(N)cc4)cnc3cn2)c1` was tested. Which EC50 did it give?
**A.** The EC50 was 21.3 µM.

**Q.** `CN(C)Cc1cccc(-c2cn3c(-c4ccc(O)cc4)cnc3cn2)c1` was tested. Which EC50 did it give?
**A.** The EC50 was 24.6 µM.

**Q.** With `Cc1n[nH]c(C)c1-c1cn2c(-c3ccc(O)cc3)cnc2cn1` as the compound, how does the EC50 read?
**A.** Its EC50 is > 25 µM.

**Q.** `Cc1c(-c2cn3c(-c4ccc(O)cc4)cnc3cn2)cnn1C` was tested. Which EC50 did it give?
**A.** The EC50 was > 25 µM.

**Q.** For `CC(C)c1ccccc1-c1cn2c(-c3ccc(O)cc3)cnc2cn1`, which EC50 is on record?
**A.** Its EC50 is 16.6 µM.

**Q.** `CN(C)C(=O)c1cccc(-c2cn3c(-c4ccc(O)cc4)cnc3cn2)c1` was tested. Which EC50 did it give?
**A.** Its EC50 is > 25 µM.

**Q.** With `COc1cccc(-c2cn3c(-c4ccc5c(c4)CCO5)cnc3cn2)c1` as the compound, how does the EC50 read?
**A.** The EC50 was > 25 µM.

**Q.** How did the EC50 turn out when `COc1ccc(-c2cnc3cnc(-c4ccnc(OC)c4)cn23)cc1` was run?
**A.** Its EC50 is > 25 µM.

**Q.** Which EC50 does the source give for `CCCOc1cc(-c2cn3c(-c4ccc(O)cc4)cnc3cn2)ccc1OC` here?
**A.** The EC50 was 25 µM.

**Q.** For `CC(C)Oc1cccc(-c2cn3c(-c4ccc(CO)cc4)cnc3cn2)c1`, which EC50 is on record?
**A.** The EC50 was 25 µM.

**Q.** Which EC50 does the source give for `CC(C)Oc1cccc(-c2cn3c(-c4ccc(S(N)(=O)=O)cc4)cnc3cn2)c1` here?
**A.** The EC50 was 25 µM.

**Q.** With `COc1ccc(-c2cnc3cnc(-c4cccc(C#N)c4)cn23)cc1` as the compound, how does the EC50 read?
**A.** Its EC50 is > 25 µM.

**Q.** How did the EC50 turn out when `CN(C)S(=O)(=O)c1cccc(-c2cn3c(-c4ccc(O)cc4)cnc3cn2)c1` was run?
**A.** The EC50 was > 25 µM.

**Q.** Which EC50 does the source give for `CS(=O)(=O)c1cncc(-c2cn3c(-c4ccc(O)cc4)cnc3cn2)c1` here?
**A.** Its EC50 is > 25 µM.

**Q.** `COc1cccc(-c2cnc3cnc(-c4cccc(OC(C)C)c4)cn23)n1` was tested. Which EC50 did it give?
**A.** The EC50 was > 25 µM.
